In ChEMBL document CHEMBL1148339, “Synthesis, structure-activity relationships, and drug resistance of beta-d-3'-fluoro-2',3'-unsaturated nucleosides as anti-HIV Agents” (J Med Chem, 2004) one finds Km data, which are given here for 1 protein.

Substrate in this data set: Nc1ncnc2c1ncn2[C@H]1C=C[C@@H](CO)O1
The data set is described as follows: Menten constant against adenosine deaminase (ADA). In short, it runs like this: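 Deamination by calf intestinal mucosa adenosine deaminase (0.15 units, MW 33 000, in 2 mL) in phosphate buffer pH 7.4 at 25 °C, substrate 15–100 μM, monitored by UV at 265 nm. Initial rates from graphical fitting of concentration vs time; Vmax and KM from Lineweaver–Burk plot, kcat calculated from enzyme amount.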

B1: Adenosine deaminase (Bos taurus), P56658 (protein)
chain: MAQTPAFNKPKVELHVHLDGAIKPETILYYGRKRGIALPADTPEELQNIIGMDKPLSLPEFLAKFDYYMPAIAGCREAVKRIAYEFVEMKAKDGVVYVEVRYSPHLLANSKVEPIPWNQAEGDLTPDEVVSLVNQGLQEGERDFGVKVRSILCCMRHQPSWSSEVVELCKKYREQTVVAIDLAGDETIEGSSLFPGHVKAYAEAVKSGVHRTVHAGEVGSANVVKEAVDTLKTERLGHGYHTLEDATLYNRLRQENMHFEVCPWSSYLTGAWKPDTEHPVVRFKNDQVNYSLNTDDPLIFKSTLDTDYQMTKNEMGFTEEEFKRLNINAAKSSFLPEDEKKELLDLLYKAYGMPSPASAEQCL
For the protein B1, the Michaelis-Menten constant (Km) was found to be 30 µM.
